Laboratory results reported in ChEMBL document CHEMBL3421533, “The Discovery of Orally Bioavailable Tyrosine Threonine Kinase (TTK) Inhibitors: 3-(4-(heterocyclyl)phenyl)-1H-indazole-5-carboxamides as Anticancer Agents” (J Med Chem, 2015).

Assays:
[1] = Cmax in athymic CD1 nude mouse at 10 mg/kg, po by LC-MS/MS analysis; format: ADME, organism-based; parameters: dose 10 mg/kg, route oral; conditions: athymic CD1 nude, in vivo
[2] = Half life in dog liver microsomes at 1 uM by LC-MS analysis; format: ADME, Canis lupus familiaris
[3] = target: Proto-oncogene tyrosine-protein kinase receptor Ret (Homo sapiens, UniProt P07949, V804M); assay: Inhibition of human Ret V804M mutant by millipore radiometric assay
Procedure, shortened: (§1)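 Radiometric profiling against a 278-kinase panel was done with ATP at Km. Half-maximal inhibitory concentrations were then determined for the kinases most inhibited.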

[4] = system: HCT-116; assay: Induction of chromosome segregation defect in human HCT116 cells assessed as anaphase and telophase cells with lagging chromosomes at 500 nM incubated for 6 hrs post double thymidine block by DAPI staining-based immunofluorescence microscopic analysis (reference value: 19 +/- 2%); format: functional
[5] = Plasma protein binding in mouse; format: ADME; conditions: read-out: PPB (converted)
[6] = system: A549; assay: Cytotoxicity against human A549 cells after 5 days by sulforhodamine B assay; format: functional; conditions: A549, 120 h
Procedure, shortened: (§2)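 Cancer lines were seeded at 800–6000 cells per well according to growth rate, 24 h before compound overlay. After culture, cells were fixed in situ and stained with sulforhodamine B. GI50 values were derived by curve fitting.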

[7] = system: MDA-MB-468; assay: Cytotoxicity against human MDA-MB-468 cells after 5 days by sulforhodamine B assay; format: functional; procedure, shortened: as §2
[8] = Cytotoxicity against human H23 cells after 5 days by sulforhodamine B assay; format: functional; conditions: NCI-H23, 120 h; procedure, shortened: as §2
[9] = target: Muscle, skeletal receptor tyrosine-protein kinase (Homo sapiens, UniProt O15146); assay: Inhibition of human MuSK by millipore radiometric assay; procedure, shortened: as §1
[10] = system: COLO 205; assay: Cytotoxicity against human COLO205 cells after 5 days by sulforhodamine B assay; format: functional; conditions: COLO 205, 120 h; procedure, shortened: as §2
[11] = Cytotoxicity against human HCT116 cells after 5 days by sulforhodamine B assay; format: functional, HCT-116; procedure, shortened: as §2
[12] = system: MCF7; assay: Cytotoxicity against human MCF7 cells after 5 days by sulforhodamine B assay; format: functional; conditions: MCF7, 120 h; procedure, shortened: as §2
[13] = system: SW48; assay: Antitumor activity against human SW48 cells xenografted in CD-1 nude mouse assessed as tumor growth inhibition at 30 mg/kg, po qd administered for 21 days measured 3 times per week during compound dosing relative to vehicle-treated control; format: functional; conditions: SW48, 504 h, read-out: TGI
Procedure, shortened: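 Randomization into groups (n = 7) at 80–120 mm³ mean tumor volume. Compound was given orally once daily for 21 days in 10% NMP/40% PEG400/50% DI water, top dose 30 mg/kg. Tumor volume (x²y/2) was taken three times weekly, and TGI was calculated against vehicle.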

[14] = Antitumor activity against human HCT116 cells xenografted in athymic CD1 nude mouse assessed as tumor growth inhibition at 23 mg/kg, po qd administered for 21 days measured 3 times per week during compound dosing relative to vehicle-treated control; format: functional; conditions: HCT-116, 504 h, read-out: TGI
Procedure, shortened: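 HCT116 cells (5 million) were injected subcutaneously into the right flank of 6–8 week old female athymic CD-1 nude mice. At a mean tumor volume of 80–120 mm³, mice were randomized (n = 8). Dosing was oral, daily for 21 days, in 10% NMP/40% PEG400/50% DI water, at the MTD and ~2/3 MTD. Tumors were measured three times weekly, volume x²y/2, and TGI was taken against vehicle.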

[15] = Oral bioavailability in dog; format: ADME, organism-based, Canis lupus familiaris; conditions: in vivo
[16] = Cytotoxicity against HMEC after 5 days by sulforhodamine B assay; format: cell-based; conditions: human, HMEC cells
Procedure, shortened: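 Cells were seeded at 800–6000 per well according to growth rate, 24 h before compound overlay. After culture they were fixed in situ and stained with sulforhodamine B. GI50 was calculated by curve fitting.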

[17] = target: Aurora kinase B/Inner centromere protein (Homo sapiens, UniProt Q96GD4); assay: Inhibition of AURKB/INCENP (unknown origin) preincubated for 15 mins prior to ATP addition by FRET-based homogenous assay; format: protein-complex assay
Procedure, shortened: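 The enzyme was AURKB/INCENP in a FRET-based homogeneous assay run to kit specifications, with ATP at 128 μM. […] Each IC50 came from a single determination, reported with its standard fitting error.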

[18] = system: HT-29; assay: Cytotoxicity against human HT-29 cells after 5 days by sulforhodamine B assay; format: functional; conditions: HT-29, 120 h; procedure, shortened: as §2
[19] = Cytotoxicity against human SKBR3 cells after 5 days by sulforhodamine B assay; format: functional; conditions: SK-BR-3, 120 h; procedure, shortened: as §2
[20] = Cytotoxicity against human OVCAR3 cells after 5 days by sulforhodamine B assay; format: functional, OVCAR-3
[21] = Half life in rat liver microsomes at 1 uM by LC-MS analysis; format: ADME; conditions: liver microsomes
[22] = Plasma protein binding in rat; format: ADME, cell-free; conditions: read-out: PPB (converted)
[23] = target: Proto-oncogene tyrosine-protein kinase receptor Ret (Homo sapiens, UniProt P07949); assay: Inhibition of human Ret by millipore radiometric assay; procedure, shortened: as §1
Proto-oncogene tyrosine-protein kinase receptor Ret (Homo sapiens, UniProt P07949), sequence (P07949 whole entry): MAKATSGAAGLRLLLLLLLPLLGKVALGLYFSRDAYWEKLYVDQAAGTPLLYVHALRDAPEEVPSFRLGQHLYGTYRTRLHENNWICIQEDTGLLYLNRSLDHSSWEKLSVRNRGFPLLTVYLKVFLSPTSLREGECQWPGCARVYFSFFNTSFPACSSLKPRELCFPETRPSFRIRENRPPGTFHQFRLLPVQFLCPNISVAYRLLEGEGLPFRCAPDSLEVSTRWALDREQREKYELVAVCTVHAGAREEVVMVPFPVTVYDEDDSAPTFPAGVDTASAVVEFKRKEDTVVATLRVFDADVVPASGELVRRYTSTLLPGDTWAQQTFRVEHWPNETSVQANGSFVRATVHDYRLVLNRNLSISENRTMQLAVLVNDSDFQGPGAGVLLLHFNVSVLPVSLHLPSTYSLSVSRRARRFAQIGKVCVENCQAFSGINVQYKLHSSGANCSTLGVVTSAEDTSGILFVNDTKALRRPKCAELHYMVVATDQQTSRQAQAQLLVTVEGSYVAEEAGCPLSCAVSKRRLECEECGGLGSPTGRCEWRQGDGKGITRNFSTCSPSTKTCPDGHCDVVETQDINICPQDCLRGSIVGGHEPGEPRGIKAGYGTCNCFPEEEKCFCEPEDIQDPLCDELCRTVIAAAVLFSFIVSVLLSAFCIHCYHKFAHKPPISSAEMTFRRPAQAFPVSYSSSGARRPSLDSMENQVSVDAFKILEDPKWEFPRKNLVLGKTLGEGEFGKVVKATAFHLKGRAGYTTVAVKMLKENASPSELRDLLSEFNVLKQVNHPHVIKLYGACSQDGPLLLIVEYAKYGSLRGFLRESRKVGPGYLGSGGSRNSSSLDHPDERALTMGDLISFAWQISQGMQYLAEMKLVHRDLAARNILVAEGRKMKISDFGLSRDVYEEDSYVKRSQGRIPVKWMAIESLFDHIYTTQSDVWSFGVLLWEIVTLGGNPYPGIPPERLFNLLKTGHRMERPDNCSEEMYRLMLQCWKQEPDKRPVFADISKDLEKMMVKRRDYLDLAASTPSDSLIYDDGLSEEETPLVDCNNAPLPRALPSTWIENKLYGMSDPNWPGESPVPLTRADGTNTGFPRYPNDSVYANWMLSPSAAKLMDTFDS

Proto-oncogene tyrosine-protein kinase receptor Ret (Homo sapiens, UniProt P07949, V804M), sequence (P07949 29-1114 V804M limits assumed): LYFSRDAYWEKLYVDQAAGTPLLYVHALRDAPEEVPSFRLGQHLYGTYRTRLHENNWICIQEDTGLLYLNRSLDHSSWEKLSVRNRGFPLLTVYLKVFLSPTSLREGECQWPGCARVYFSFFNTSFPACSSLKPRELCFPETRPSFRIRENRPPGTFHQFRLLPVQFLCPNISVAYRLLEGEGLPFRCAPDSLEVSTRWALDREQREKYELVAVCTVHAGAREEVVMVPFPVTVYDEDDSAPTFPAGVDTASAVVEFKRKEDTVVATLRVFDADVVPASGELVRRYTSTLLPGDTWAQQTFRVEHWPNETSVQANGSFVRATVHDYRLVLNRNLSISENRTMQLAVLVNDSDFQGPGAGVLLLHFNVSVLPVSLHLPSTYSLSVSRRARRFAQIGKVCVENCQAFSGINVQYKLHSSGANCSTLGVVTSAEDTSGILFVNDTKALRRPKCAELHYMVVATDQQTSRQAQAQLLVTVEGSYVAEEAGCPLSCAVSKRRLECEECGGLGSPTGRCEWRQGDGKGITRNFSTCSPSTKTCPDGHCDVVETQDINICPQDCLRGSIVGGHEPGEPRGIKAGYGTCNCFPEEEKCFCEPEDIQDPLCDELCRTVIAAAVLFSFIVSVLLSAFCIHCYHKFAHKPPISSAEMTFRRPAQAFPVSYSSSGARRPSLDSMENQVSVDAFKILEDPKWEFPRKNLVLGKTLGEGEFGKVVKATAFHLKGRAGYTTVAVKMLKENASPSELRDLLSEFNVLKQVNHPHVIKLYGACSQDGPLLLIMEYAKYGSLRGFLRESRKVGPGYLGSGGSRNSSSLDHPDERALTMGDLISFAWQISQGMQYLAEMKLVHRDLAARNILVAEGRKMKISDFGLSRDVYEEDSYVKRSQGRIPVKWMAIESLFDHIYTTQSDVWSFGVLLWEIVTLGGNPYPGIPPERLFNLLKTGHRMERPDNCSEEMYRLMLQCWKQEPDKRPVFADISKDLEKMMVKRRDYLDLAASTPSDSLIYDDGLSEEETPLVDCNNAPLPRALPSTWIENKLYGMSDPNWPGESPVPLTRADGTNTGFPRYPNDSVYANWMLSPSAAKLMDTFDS
Aurora kinase B/Inner centromere protein, sequence (Q96GD4 whole entry): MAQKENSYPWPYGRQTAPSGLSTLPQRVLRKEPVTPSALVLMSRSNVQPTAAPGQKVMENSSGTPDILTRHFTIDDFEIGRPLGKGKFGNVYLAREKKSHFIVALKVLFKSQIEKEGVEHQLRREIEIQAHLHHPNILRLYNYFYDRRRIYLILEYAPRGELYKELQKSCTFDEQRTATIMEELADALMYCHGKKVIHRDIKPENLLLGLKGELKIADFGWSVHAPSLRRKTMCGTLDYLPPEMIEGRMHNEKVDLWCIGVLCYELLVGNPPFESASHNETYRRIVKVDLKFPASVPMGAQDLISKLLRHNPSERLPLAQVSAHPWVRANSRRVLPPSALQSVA
Aurora kinase B/Inner centromere protein, sequence (Q9NQS7 whole entry, further chain): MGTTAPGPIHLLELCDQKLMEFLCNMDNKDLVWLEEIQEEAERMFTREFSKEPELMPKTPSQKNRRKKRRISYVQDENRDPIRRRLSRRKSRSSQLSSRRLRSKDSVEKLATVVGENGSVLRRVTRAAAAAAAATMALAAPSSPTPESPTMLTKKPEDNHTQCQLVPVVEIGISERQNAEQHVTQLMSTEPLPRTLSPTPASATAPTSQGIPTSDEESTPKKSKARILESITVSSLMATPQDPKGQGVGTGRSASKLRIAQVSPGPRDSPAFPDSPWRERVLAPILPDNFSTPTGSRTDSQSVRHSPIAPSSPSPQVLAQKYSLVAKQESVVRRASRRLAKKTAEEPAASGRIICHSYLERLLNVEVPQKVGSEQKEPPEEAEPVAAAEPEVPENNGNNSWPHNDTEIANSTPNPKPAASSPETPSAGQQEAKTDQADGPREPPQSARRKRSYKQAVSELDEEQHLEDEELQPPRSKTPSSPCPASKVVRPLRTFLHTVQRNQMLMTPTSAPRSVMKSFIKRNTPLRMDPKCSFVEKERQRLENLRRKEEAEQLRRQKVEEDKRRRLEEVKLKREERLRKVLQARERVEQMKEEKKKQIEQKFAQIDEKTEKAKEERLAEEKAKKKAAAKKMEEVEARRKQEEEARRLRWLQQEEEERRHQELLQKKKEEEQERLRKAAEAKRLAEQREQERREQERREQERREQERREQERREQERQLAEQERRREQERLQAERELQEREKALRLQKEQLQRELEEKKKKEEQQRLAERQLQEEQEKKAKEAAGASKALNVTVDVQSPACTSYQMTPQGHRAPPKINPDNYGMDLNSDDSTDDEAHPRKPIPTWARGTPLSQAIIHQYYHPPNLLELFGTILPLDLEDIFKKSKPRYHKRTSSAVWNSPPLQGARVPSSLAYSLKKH
Muscle, skeletal receptor tyrosine-protein kinase, sequence (O15146 whole entry): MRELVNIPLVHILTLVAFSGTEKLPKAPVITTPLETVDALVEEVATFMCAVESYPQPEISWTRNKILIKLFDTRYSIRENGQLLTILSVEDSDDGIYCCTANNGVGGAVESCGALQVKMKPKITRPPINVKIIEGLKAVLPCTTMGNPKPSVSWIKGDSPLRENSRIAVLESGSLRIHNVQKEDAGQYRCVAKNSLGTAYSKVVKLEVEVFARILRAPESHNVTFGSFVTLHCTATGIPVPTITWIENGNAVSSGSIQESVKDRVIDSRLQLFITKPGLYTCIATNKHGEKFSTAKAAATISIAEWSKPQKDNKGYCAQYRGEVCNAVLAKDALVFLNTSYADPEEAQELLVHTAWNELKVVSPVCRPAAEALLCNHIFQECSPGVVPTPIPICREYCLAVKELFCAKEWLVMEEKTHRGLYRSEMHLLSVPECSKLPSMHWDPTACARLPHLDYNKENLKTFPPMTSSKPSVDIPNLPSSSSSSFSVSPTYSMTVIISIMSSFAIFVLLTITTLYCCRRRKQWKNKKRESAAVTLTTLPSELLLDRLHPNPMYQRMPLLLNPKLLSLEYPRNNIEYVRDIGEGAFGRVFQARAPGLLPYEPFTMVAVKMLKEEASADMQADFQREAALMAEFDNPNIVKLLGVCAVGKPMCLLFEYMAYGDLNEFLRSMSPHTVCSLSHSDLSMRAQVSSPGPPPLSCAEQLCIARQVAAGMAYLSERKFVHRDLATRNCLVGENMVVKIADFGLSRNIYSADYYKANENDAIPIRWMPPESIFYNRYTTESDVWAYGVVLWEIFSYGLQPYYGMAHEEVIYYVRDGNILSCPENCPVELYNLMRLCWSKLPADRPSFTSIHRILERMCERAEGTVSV

O=C(N[C@@H](c1ccccn1)C1CC1)c1ccc2[nH]nc(-c3ccc(N4[C@H]5CC[C@H]4CC(O)C5)cc3)c2c1 (stereo in doubt; 75)
Cmax [1]: 2000 ng/mL | half-life at 1 µM [2]: > 1 h | IC50 [3]: 280 nM | Activity [4]: 94% | fraction unbound [5]: 0.042 | GI50 [6]: 24 nM | GI50 [7]: 36 nM | GI50 [8]: 36 nM | IC50 [9]: 690 nM | GI50 [10]: 60 nM | GI50 [11]: 17 nM | GI50 [12]: 15 nM | inhibition in vivo at 30 mg/kg [13]: 66% | inhibition in vivo at 23 mg/kg [14]: 55% | bioavailability [15]: 43% | GI50 at 120 h [16]: > 30000 nM | IC50 [17]: 1300 nM | GI50 [18]: 18 nM | GI50 [19]: 8 nM | GI50 [20]: 80 nM | half-life at 1 µM [21]: > 1 h | fraction unbound [22]: 0.069 | IC50 [23]: 2800 nM
